Assays:
Format in all cases: functional
[1] = test system: HL-60(TB); experiment: Growth inhibition of human HL-60(TB) cells at 10 uM after 48 hrs by coulter counter analysis; conditions: HL-60, 48 h, read-out: GI
Procedure, shortened: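 Cells grown in RPMI 1640 with 10% FBS. Compound was dissolved in DMSO and diluted in PBS (under 1% DMSO final), then added in duplicate wells to culture at 6 × 10⁴ cells/ml. PBS/DMSO vehicle controls were included. Incubated at 37 °C, humidified 5% CO₂, for 48 h. Cells were diluted 10-fold in saline and Coulter-counted. Single-dose NCI-60 screen, read as percent growth inhibition.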

[2] = test system: RPMI-8226; experiment: Growth inhibition of human RPMI8226 cells at 10 uM after 48 hrs by coulter counter analysis; conditions: RPMI-8226, 48 h, read-out: GI
Procedure, shortened: (§1)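 Single-dose NCI 60-line panel screen of test compounds. Cells grown in RPMI 1640 with 10% FBS. Compounds dissolved in DMSO, then diluted in phosphate buffer saline (final DMSO below 1%). Wells run in duplicate at 6 × 10⁴ cells/ml. Controls held PBS and DMSO at matching dilutions. Incubation 48 h at 37 °C under humidified 5% CO2. Cells diluted tenfold in saline and counted by Coulter counter. Percent growth inhibition taken from mean-graph of treated-cell growth.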

[3] = test system: SR; experiment: Growth inhibition of human SR cells at 10 uM after 48 hrs by coulter counter analysis; conditions: read-out: GI
Procedure, shortened: (§2)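 Single-dose screen in the NCI 60 cell line panel. Cells grown in RPMI 1640 with 10% FBS. Compounds dissolved in DMSO and diluted in phosphate buffered saline, final DMSO under 1%. Duplicate wells seeded from culture at 6 × 10⁴ cells/ml. Incubated 48 h at 37 °C, humidified, 5% CO2. Cells diluted tenfold in saline and Coulter-counted. Percent growth inhibition computed against PBS/DMSO controls.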

[4] = test system: NCI-H226; experiment: Growth inhibition of human NCI-H226 cells at 10 uM after 48 hrs by coulter counter analysis; conditions: NCI-H226, 48 h, read-out: GI; procedure, shortened: as §1
[5] = test system: NCI-H460; experiment: Growth inhibition of human NCI-H460 cells at 10 uM after 48 hrs by coulter counter analysis; conditions: NCI-H460, 48 h, read-out: GI; procedure, shortened: as §1
[6] = test system: COLO 205; experiment: Growth inhibition of human COLO205 cells at 10 uM after 48 hrs by coulter counter analysis; conditions: COLO 205, 48 h, read-out: GI; procedure, shortened: as §1
[7] = test system: HCT-116; experiment: Growth inhibition of human HCT116 cells at 10 uM after 48 hrs by coulter counter analysis; conditions: HCT-116, 48 h, read-out: GI; procedure, shortened: as §1
[8] = test system: HCT-15; experiment: Growth inhibition of human HCT15 cells at 10 uM after 48 hrs by coulter counter analysis; conditions: HCT-15, 48 h, read-out: GI; procedure, shortened: as §1
[9] = test system: KM12; experiment: Growth inhibition of human KM12 cells at 10 uM after 48 hrs by coulter counter analysis; conditions: KM12, 48 h, read-out: GI; procedure, shortened: as §1
[10] = test system: SF-539; experiment: Growth inhibition of human SF539 cells at 10 uM after 48 hrs by coulter counter analysis; conditions: SF-539, 48 h, read-out: GI; procedure, shortened: as §1
[11] = test system: U-251; experiment: Growth inhibition of human U251 cells at 10 uM after 48 hrs by coulter counter analysis; conditions: U-251, 48 h, read-out: GI; procedure, shortened: as §2
[12] = test system: SK-MEL-28; experiment: Growth inhibition of human SK-MEL-28 cells at 10 uM after 48 hrs by coulter counter analysis; conditions: SK-MEL-28, 48 h, read-out: GI; procedure, shortened: as §1
[13] = test system: OVCAR-4; experiment: Growth inhibition of human OVCAR4 cells at 10 uM after 48 hrs by coulter counter analysis; conditions: OVCAR-4, 48 h, read-out: GI; procedure, shortened: as §1
[14] = test system: CAKI-1; experiment: Growth inhibition of human Caki1 cells at 10 uM after 48 hrs by coulter counter analysis; conditions: CAKI-1, 48 h, read-out: GI; procedure, shortened: as §1
[15] = test system: RXF 393; experiment: Growth inhibition of human RXF393 cells at 10 uM after 48 hrs by coulter counter analysis; conditions: RXF 393, 48 h, read-out: GI; procedure, shortened: as §1
[16] = test system: UO-31; experiment: Growth inhibition of human UO31 cells at 10 uM after 48 hrs by coulter counter analysis; conditions: UO-31, 48 h, read-out: GI; procedure, shortened: as §2
[17] = test system: PC-3; experiment: Growth inhibition of human PC3 cells at 10 uM after 48 hrs by coulter counter analysis; conditions: PC-3, 48 h, read-out: GI; procedure, shortened: as §1
[18] = test system: MDA-MB-231; experiment: Growth inhibition of human MDA-MB-231 cells at 10 uM after 48 hrs by coulter counter analysis; conditions: MDA-MB-231, 48 h, read-out: GI; procedure, shortened: as §1
[19] = test system: BT-549; experiment: Growth inhibition of human BT549 cells at 10 uM after 48 hrs by coulter counter analysis; conditions: BT-549, 48 h, read-out: GI; procedure, shortened: as §1
[20] = test system: MDA-MB-468; experiment: Growth inhibition of human MDA-MB-468 cells at 10 uM after 48 hrs by coulter counter analysis; conditions: MDA-MB-468, 48 h, read-out: GI; procedure, shortened: as §1
[21] = test system: SK-OV-3; experiment: Growth inhibition of human SKOV3 cells at 10 uM after 48 hrs by coulter counter analysis; conditions: SK-OV-3, 48 h, read-out: GI; procedure, shortened: as §1
[22] = test system: TK-10; experiment: Growth inhibition of human TK10 cells at 10 uM after 48 hrs by coulter counter analysis; conditions: TK-10, 48 h, read-out: GI; procedure, shortened: as §2
[23] = test system: UACC-257; experiment: Growth inhibition of human UACC257 cells at 10 uM after 48 hrs by coulter counter analysis; conditions: UACC-257, 48 h, read-out: GI; procedure, shortened: as §2

| SMILES | inhibition of growth at 10 µM [1] [%] | inhibition of growth at 10 µM [2] [%] | inhibition of growth at 10 µM [3] [%] | inhibition of growth at 10 µM [4] [%] | inhibition of growth at 10 µM [5] [%] | inhibition of growth at 10 µM [6] [%] | inhibition of growth at 10 µM [7] [%] | inhibition of growth at 10 µM [8] [%] | inhibition of growth at 10 µM [9] [%] | inhibition of growth at 10 µM [10] [%] | inhibition of growth at 10 µM [11] [%] | inhibition of growth at 10 µM [12] [%] | inhibition of growth at 10 µM [13] [%] | inhibition of growth at 10 µM [14] [%] | inhibition of growth at 10 µM [15] [%] | inhibition of growth at 10 µM [16] [%] | inhibition of growth at 10 µM [17] [%] | inhibition of growth at 10 µM [18] [%] | inhibition of growth at 10 µM [19] [%] | inhibition of growth at 10 µM [20] [%] | also measured |
| --- | --- | --- | --- | --- | --- | --- | --- | --- | --- | --- | --- | --- | --- | --- | --- | --- | --- | --- | --- | --- | --- |
| CCOC(=O)c1sc(NC(=O)C(C)N2CCOCC2)nc1C (stereo unspecified) | < 10 | < 10 | < 10 | < 10 | < 10 | < 10 | < 10 | < 10 | < 10 | < 10 | < 10 | < 10 | < 10 | < 10 | < 10 | 14.2 | < 10 | < 10 | < 10 | < 10 | inhibition of growth at 10 µM [21]: < 10%; inhibition of growth at 10 µM [22]: < 10%; inhibition of growth at 10 µM [23]: < 10% |
| CCOC(=O)c1sc(NC(=O)C(C)N2CCN(C)CC2)nc1C (stereo unspecified) | < 10 | < 10 | < 10 | < 10 | < 10 | < 10 | < 10 | < 10 | < 10 | < 10 | < 10 | < 10 | < 10 | < 10 | < 10 | 13.1 | < 10 | < 10 | < 10 | < 10 | inhibition of growth at 10 µM [21]: < 10%; inhibition of growth at 10 µM [22]: < 10%; inhibition of growth at 10 µM [23]: < 10% |
